Test results published in PMC11718171 (Biophysics and Physicobiology, 2024).
Values belong to the compound of their own block, whether it stands above or below them. Ends that are not written are not given here.

Tests used:
[1] = system: Lg-CD86; test: Orthogonality of labeling, Lg-CD86-expressing cells; format: cell-based, human; details: 10 nM each, simultaneous labeling, HEK293
How it was run: (§1)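 HEK293A cells in DMEM with 5% FBS, seeded on coverslips and same-day transfected (Lipofectamine 3000, 1 µg total plasmid made up with pCAGGS) with LgBiT-, SNAP- or HaloTag-fused CD86 (1-277). Co-labeled with SF650-FiBiT, SNAP-cell TMR-star and Halo-JF549 in phenol red-free complete DMEM, 15 min, 37°C. Washed thrice, imaged in 0.01% BSA-HBSS. Bright spots counted against coverslip background.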

[2] = system: SNAP-CD86; test: Orthogonality of labeling, SNAP-CD86-expressing cells; format: cell-based, human; details: 10 nM each, simultaneous labeling, HEK293
How it was run: as §1

[3] = system: LgBiT; details: in vitro, grating-coupled interferometry; ref [27]; cited from earlier work
[4] = Non-specific binding on coverslips; details: 10 nM, washed three times with complete phenol red-free DMEM, then BSA-HBSS
How it was run: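 No cells: fluorescent HiBiT or FiBiT peptide diluted in phenol red-free DMEM with 5% FBS, penicillin, streptomycin and glutamine. Added to a dish containing a glass coverslip and held 15 min at 37°C. Washed three times, mounted in a chamber in HBSS with 0.01% BSA, then imaged at single-molecule level for adsorbed bright spots.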

Compound: CN(C)c1ccc2c(-c3cc(C(=O)NCc4ccc(COc5nc(N)nc6nc[nH]c56)cc4)ccc3C(=O)[O-])c3ccc(=[N+](C)C)cc-3oc2c1 [SNAP-TMR]
staining of Lg-CD86-expressing cells [1]: not by SNAP-TMR nor Halo-JF549
labeling of SNAP-CD86-expressing cells [2]: labeled by SNAP-TMR ligand

Compound: HiBiT: HiBiT peptide (~1.3 kDa), NanoLuc fragment (VSGWRLFKKIS; also: TMR label, site not given here)
on-time of LgBiT-HiBiT interaction [3]: ~ 12 min

non-specific binding to coverslips [4]: greatly reduced the non-specific binding
Compound: TMR-DYKDDDDKGDGSVSGWRLFKKIS [TMR-FiBiT]
